# Screening results deposited in PubChem by several laboratories.
# Tn6 DDE FP: inhibitors of Tn6 peptide binding to human fibrin DD(E) | 370,000 tested, 0.21% active | AID 720509 | P02675 | Fibrin DD(E) TRITC-Tn6 fluorescence polarization displacement | inhibition, % at 8.3 µM;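 active = inhibition above a per-campaign cutoff: mean of compounds within control limits plus 3 SD, cut at about 15% in these data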
# Neddylation inh: cullin neddylation inhibition | TR-FRET cullin neddylation, biochemical | 360,000 tested, 0.58% active | calls only at 25 µM | AID 651699; in the data active = inhibition above about 36%
# SKN-1 inh: blocks SKN-1 activity in C. elegans; 360,000 tested, 0.49% active; C. elegans VP596 Pgst-4::GFP/RFP ratio, acrylamide-induced, 24 h; inhibition, % at 21.8 µM; AID 624304;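 active = interference check ratio from 0.5 to 1.5 plus GFP to RFP signal ratio inhibition reaching or exceeding a fixed threshold, cut at about 30% in these data, passing the limit was not always enough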
# MT1-MMP act inh: blocks activation of human MT1-MMP; P50281; HT1080 RFP-PRO-GFP cells, GFP/RFP ratio fluorescence, overnight; percent of plate control window, DMSO zero; 360,000 tested, 0.061% active; AID 651647; GFP/RFP ratio change, % at 20 µM;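 active = GFP/RFP ratio change of at least 30% with cell ATP level not reduced by more than half and red fluorescence within 50% of control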
#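 Assay system: HT1080 cells carrying an RFP-PRO-GFP reporter | Dosing: Single dose of 20 µM compound, 1% DMSO final | Incubation: Cells overnight before dosing, compound overnight, 37 °C, 5% CO2 | Evaluation: GFP/RFP fluorescence ratio | Control set: DMSO and RFP-L50D-GFP cell wells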
# Tn7 DDE FP: DD(E)-Tn7 binding inhibition, primary FP screen | inhibition, % at 8.3 µM | AID 720508 | FP displacement of FITC-Tn7 peptide from fibrin DD(E); 0% = median of compound wells per plate | 370,000 tested, 0.13% active;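 active = inhibition above the mean of compounds falling within the control limits plus 3 SD of them, cut at about 14% in these data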
#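 Assay system: Human clot-derived fibrin DD(E) complex | Buffer or medium: Tris/NaCl/CaCl2 buffer, pH 7.8 | Repeats: One replicate per compound | Benchmarks: Aha-Tn7 high control | Measure: % inhibition scaled between sample-field median and high-control FP | Schedule: 10 min plus 3 h, room temperature | Signal: Fluorescence polarization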
# proKLK7 act: activates the human kallikrein-7 zymogen; purified proKLK7, EDANS-DABCYL substrate fluorescence; 100% is mature enzyme control, 0% vehicle; activation, % at 7 µM; 370,000 tested, 0.9% active;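 active = activation above the mean of all tested compounds plus 3 SD, computed per campaign excluding outliers beyond control limits, cut at about 13% in these data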
# Target sequence (P49862 whole entry, looked up): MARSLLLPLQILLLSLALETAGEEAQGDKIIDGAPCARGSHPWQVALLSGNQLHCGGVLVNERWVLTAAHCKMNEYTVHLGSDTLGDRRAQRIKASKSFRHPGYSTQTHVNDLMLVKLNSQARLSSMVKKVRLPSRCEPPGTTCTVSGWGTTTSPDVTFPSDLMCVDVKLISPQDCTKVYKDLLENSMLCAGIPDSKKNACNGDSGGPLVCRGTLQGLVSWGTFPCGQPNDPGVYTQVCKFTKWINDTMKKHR
# proKLK7 act conf: proKLK7 activation, confirmation; activation, % at 7 µM; shares compounds with proKLK7 act; purified proKLK7, EDANS-DABCYL substrate fluorescence; scaled: vehicle 0, mature enzyme 100; 3,200 tested, 68% active;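 active = activation, as change over the incubation, above the mean of all tested compounds plus 3 SD, cut at about 13% in these data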
# EDANS-DABCYL int: optically interferes with EDANS-DABCYL signal, flagging KLK7 hits; AID 686952; shares compounds with proKLK7 act; EDANS-DABCYL substrate fluorescence interference, no enzyme, 4 h; solvent 0%, active enzyme control 100%; activation, % at 7 µM; 3,200 tested, 80% active;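 active = activation above the all-compound mean plus 3 SD, ignoring values outside control-based bounds, cut at about 4.8% in these data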;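 also: value is the 4 h activation minus the activation read at time zero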
# K7 EDANS ctr: EDANS fluorescence interference in dose response, no enzyme | shares compounds with proKLK7 act | EDANS-DABCYL peptide fluorescence interference | EC50, µM | 250 tested, 20% active;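 active = compounds that raise the fluorescence signal in this interference counterscreen, with EC50 at or below 10 µM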;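 also: intact quenched peptide substrate alone read at 355 nm excitation and 520 nm emission; signal is fluorescence gain from T0 to T4 after four hours at room temperature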
# A number is an active result; n = inactive; x = no result given; + = active, no number. Hits are enriched below; roughly 2.2% of the tested compounds scored in any of these assays.
SMILES,Tn6 DDE FP,Neddylation inh,SKN-1 inh,MT1-MMP act inh,Tn7 DDE FP,proKLK7 act,proKLK7 act conf,EDANS-DABCYL int,others
CN1CCN(CCCNC(=O)c2ccc3c(c2)N(Cc2ccccc2)CCS3)CC1,n,n,n,n,n,15,n,n,
Cc1ccccc1-c1c(C)oc2cc(O)ccc2c1=O,n,x,n,n,n,57.6,71.4,74.5,
CCCNC(=O)c1oc2ccc3c(c2c1C)C(O)CC(C)(C)O3 (stereo not drawn),n,x,n,n,n,n,x,x,
Cc1oc2c(c(C)cc3oc(=O)c(CC(=O)N[C@@H](CCCNC(N)=O)C(=O)O)c(C)c32)c1C,n,x,n,n,n,22.0,20.9,13.8,K7 EDANS ctr=n
CC(=O)c1cc2ccc(O)cc2oc1=O,n,x,n,n,n,20,27,32,
Nc1cccc2c1C(=O)N(C(=O)/C=C/c1cccc(Br)c1)C2=O,n,x,n,n,n,n,x,x,
CCCn1nc(NC(=O)CC(C)C)c2cc3cccc(C)c3nc21,n,n,n,n,n,n,x,x,
CCC1CCc2c(sc(NC(=O)c3ccco3)c2C(N)=O)C1 (stereo not drawn),n,x,n,n,n,90.8,n,n,
Cc1cc(-c2ccccc2)nc(N(C)NC(=O)c2c(F)cccc2F)c1S(C)(=O)=O,n,n,n,n,n,n,x,x,
N#C/C(=C\c1ccc(O)c([N+](=O)[O-])c1)c1nc2ccccc2s1,n,n,n,n,n,n,x,x,
NC(=O)c1csc(-c2ccc(CO)o2)n1,n,n,n,n,n,n,x,x,
CN(C)CCCn1c(N)c(C#N)c2nc3ccccc3nc21,n,x,n,n,n,120.7,62.7,71.5,
Cc1cccn2c(=O)c3cc(C(=O)NCC4CCCO4)c(=N)n(Cc4cccnc4)c3nc12 (stereo not drawn),n,n,n,n,n,148,49,60,
Cc1cc(NC(=O)C2Oc3ccccc3OC2C)no1 (stereo not drawn),n,n,n,n,n,n,x,x,
COc1cc(/C=C/C(=O)N2C(=O)c3cccc(N)c3C2=O)cc(OC)c1OC,n,x,n,n,n,21.0,307.1,297.0,
Cc1ccc(N=c2oc3cc(O)ccc3cc2C(N)=O)cc1,n,+,n,n,n,24,n,11,
COc1cc2c(cc1OC)-c1cc(OCc3cccnc3)nc(=O)n1CC2,n,x,n,n,n,61.0,63.0,65.3,
COc1ccc(-c2[nH]ncc2CNC(C)CCn2cccn2)c(F)c1 (stereo not drawn),n,n,n,n,n,n,x,x,
COc1cc(OC)cc(C(=O)OCC(=O)NCCCc2ccccc2)c1,n,n,n,n,n,n,x,x,
Clc1ccc(-c2cn3cccnc3n2)cc1,n,x,n,n,n,22,53,69,
CC(=O)N1CCC2(CC1)CC(=O)c1cc(OCC(=O)N3CCOCC3)ccc1O2,n,x,n,n,n,61.6,68.7,65.0,
CC1CC(C)CN(c2nc3c(c(=O)n(C)c(=O)n3C)n2CCSc2ncccn2)C1 (stereo not drawn),n,n,n,n,n,n,x,x,
CCCOC(=O)c1[nH]c2c(c1C)C(=O)CC(c1ccc(OC)c(OC)c1)C2 (stereo not drawn),n,n,n,n,n,n,x,x,
O=C(COC(=O)Cc1ccccc1F)Nc1ccc(SC(F)F)cc1,n,n,n,n,n,n,x,x,
COP(=O)(c1ccc(N(C)C)cc1)C(O)c1ccccc1 (stereo not drawn),n,n,n,n,n,29.3,n,n,
SMILES,Tn6 DDE FP,Neddylation inh,SKN-1 inh,MT1-MMP act inh,Tn7 DDE FP,proKLK7 act,proKLK7 act conf,EDANS-DABCYL int,others
CCOC(=O)c1nc2nc(-c3cccs3)cc(C(F)(F)F)n2n1,n,x,n,n,n,61.6,65.1,61.5,
CN1C(=S)SC(N(O)C=C2C=CC(=O)C=C2)C1(C)C (stereo not drawn),n,n,n,n,n,n,x,x,
CCCOc1ccc2c(=O)c(N3C(=O)c4ccccc4C3=O)c(C)oc2c1,n,n,n,n,n,n,x,x,
O=C(CCN1C(=O)[C@@H]2Cc3ccccc3CN2C1=O)NCc1ccc(Cl)cc1,n,n,n,n,n,n,x,x,
COc1cc2c(cc1OC)C1CCN3C(=O)CCC3N1CC2 (stereo not drawn),n,n,n,n,n,20.0,24.3,18.7,K7 EDANS ctr=n
O=C(Oc1ccc2c3c(c(=O)oc2c1)CCCC3)c1ccco1,n,x,n,n,n,295,639,631,
Cn1c(SCC(=O)Nc2ccc(NC(=O)c3cccs3)cc2)nnc1-c1ccncc1,n,x,n,n,n,51.2,n,n,
CCN(CC)C(=O)COC(=O)c1cc(-c2ccco2)nc2ccccc12,n,n,n,n,n,74.1,20.3,17.2,K7 EDANS ctr=n
C/C(=N\NC(=O)CNc1cccc2ccccc12)c1ccccc1,n,x,n,n,n,46.1,n,n,
CC(C)c1cc(NCCOCCO)n2c(nc3ccccc32)c1C#N,n,x,n,n,n,54.2,52.2,49.5,
COc1ccc(COc2cc(-c3cccc(OC)c3)nc3ccc(NC(=O)c4ccc(C)cc4)cc23)cc1,n,n,n,n,n,n,x,x,
COc1ccc2nc(NC(=S)NC(=O)c3ccco3)sc2c1,n,n,n,n,n,n,x,x,
Nc1ccc(-n2nncc2-c2ccccc2)cc1,n,n,n,n,n,n,x,x,
CCCOc1ccc(C(O)(CCN2CCCCC2)c2ccccc2OC)cc1 (stereo not drawn),n,n,n,n,n,n,x,x,
COCCN(CCOC)S(=O)(=O)c1ccc(C(=O)Nc2sc3c(c2C(N)=O)CCCCC3)cc1,n,x,n,n,n,19.4,n,21.2,
CCC(=O)N1CCc2cc(-c3csc(NC(=O)c4ccco4)n3)ccc21,n,n,n,n,n,97.8,22.3,16.4,K7 EDANS ctr=n
N#C/C(=C\c1c(N2CCCCCC2)nc2ccccn2c1=O)C(=O)NCc1ccco1,n,n,n,n,n,n,x,x,
CCN(CC)CC(=O)Nc1ccc(-c2nc3cc(NC(=O)CN(CC)CC)ccc3o2)cc1,n,x,n,n,n,n,x,x,
CC(=O)N1CCC(C(=O)N2CCN(S(=O)(=O)c3ccc(Cl)s3)CC2)CC1,n,n,n,n,n,n,x,x,
Cc1ccc(CNC(=O)C2CCN(c3nnc(N4CCCC4=O)s3)CC2)cc1,n,n,n,n,n,n,x,x,
CCCCNC(=O)CCCCCn1c(=O)[nH]c2cc(C(=O)OC)ccc2c1=O,n,n,n,n,n,n,x,x,
c1ccc2c(c1)NC1(CCCCCC1)n1c-2nc2ccccc21,n,x,n,n,n,51.7,n,n,
